Data on 11 compounds can be found in publication PMC2859677 (Journal of medicinal chemistry, 2010).

The target of data set [1] is T1, TLR2 (Homo sapiens, UniProt O60603). The data set is described as follows: Test of compounds as TLR2 receptor antagonists. Format: cell-based.
Target sequence in this assay (O60603 21-784): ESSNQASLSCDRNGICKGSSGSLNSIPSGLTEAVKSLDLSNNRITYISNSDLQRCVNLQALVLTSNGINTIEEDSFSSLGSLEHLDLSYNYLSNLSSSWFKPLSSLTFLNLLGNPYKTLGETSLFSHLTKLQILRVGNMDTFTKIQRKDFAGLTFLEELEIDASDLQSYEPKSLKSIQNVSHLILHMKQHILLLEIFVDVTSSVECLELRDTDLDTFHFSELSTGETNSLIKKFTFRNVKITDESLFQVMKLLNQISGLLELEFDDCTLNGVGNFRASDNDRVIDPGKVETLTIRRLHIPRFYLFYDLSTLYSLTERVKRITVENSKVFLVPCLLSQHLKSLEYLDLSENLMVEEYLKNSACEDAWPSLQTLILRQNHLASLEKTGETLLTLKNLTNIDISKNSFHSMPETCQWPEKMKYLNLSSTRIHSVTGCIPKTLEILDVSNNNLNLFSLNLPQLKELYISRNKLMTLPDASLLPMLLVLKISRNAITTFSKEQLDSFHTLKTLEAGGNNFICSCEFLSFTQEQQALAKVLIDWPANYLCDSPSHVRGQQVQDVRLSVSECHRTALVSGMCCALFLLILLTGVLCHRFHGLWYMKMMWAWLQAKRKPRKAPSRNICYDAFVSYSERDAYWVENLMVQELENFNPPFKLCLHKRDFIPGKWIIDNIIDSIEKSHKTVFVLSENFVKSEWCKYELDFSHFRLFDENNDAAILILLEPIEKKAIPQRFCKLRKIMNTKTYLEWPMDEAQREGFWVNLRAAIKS
Data set [2] addresses T1, TLR2. The data set can be described thus: NF-κB induction. Format: cell-based. Put shortly: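 HEK293 cells stably transfected with TLR2, MD2, CD14 and a secreted alkaline phosphatase (sAP) reporter under NF-κB/AP-1 promoters. Cells were kept in selection medium with zeocin and normocin. They were grown in 384-well plates to confluency, then given graded concentrations of stimuli. Supernatant sAP, taken as proportional to NF-κB induction, was read at 620 nm with an alkaline phosphatase-specific chromogen in detection medium.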
Target sequence in this assay (O60603 21-784): as above
Target sequence in this assay (Q9Y2C9 32-796 partner): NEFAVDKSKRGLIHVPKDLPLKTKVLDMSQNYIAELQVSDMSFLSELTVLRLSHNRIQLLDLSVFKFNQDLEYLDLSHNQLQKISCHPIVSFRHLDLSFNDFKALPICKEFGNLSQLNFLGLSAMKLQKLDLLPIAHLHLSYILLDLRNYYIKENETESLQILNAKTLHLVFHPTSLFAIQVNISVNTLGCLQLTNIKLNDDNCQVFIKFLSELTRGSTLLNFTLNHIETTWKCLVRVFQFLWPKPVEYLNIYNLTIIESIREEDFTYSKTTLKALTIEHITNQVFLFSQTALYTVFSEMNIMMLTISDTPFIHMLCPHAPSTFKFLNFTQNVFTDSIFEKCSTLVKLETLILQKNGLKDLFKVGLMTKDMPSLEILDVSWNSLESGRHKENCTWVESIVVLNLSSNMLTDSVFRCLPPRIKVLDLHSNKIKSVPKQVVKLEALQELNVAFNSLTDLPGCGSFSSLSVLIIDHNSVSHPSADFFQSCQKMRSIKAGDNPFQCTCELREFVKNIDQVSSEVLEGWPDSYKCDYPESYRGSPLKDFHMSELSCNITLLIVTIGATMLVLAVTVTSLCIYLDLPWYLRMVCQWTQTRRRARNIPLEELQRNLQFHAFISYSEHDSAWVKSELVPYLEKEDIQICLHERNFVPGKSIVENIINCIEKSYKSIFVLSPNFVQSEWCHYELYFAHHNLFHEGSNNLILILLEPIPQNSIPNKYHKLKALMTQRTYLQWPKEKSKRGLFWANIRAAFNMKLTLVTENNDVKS

For a further data set, the system named is murine cells. The settings on record: cited from earlier work.
In a further data set the test system is rabbits. The data set is described as follows: Fever response / acute toxicity in rabbits. Format: in vivo, rabbit. As to conditions: dose of 100 ng/kg, manuscript in preparation.
Data set [3] has as its system patients with inoperable carcinoma of the pancreas. The settings on record: single intraoperative 20–30 μg intratumoral injection; cited from earlier work.

On to `CCCCCCCCCCCCCCCC(=O)OC[C@@H](CSCCN)OC(=O)CCCCCCCCCCCCCCC` [Compound 6b, (S)-3-(2-aminoethylthio)propane-1,2-diyl dipalmitate], for which the “Activity as TLR2 receptor antagonist” value on TLR2 [1] is “inactive”. In addition, the “TLR2 agonistic activity (in words)” value on TLR2 [2] (human TLR2 reporter gene assay) is “completely inactive”.

For `CCCCCCCCCCCCCCCC(=O)N[C@H](COC(=O)CCCCCCCCCCCCCCC)CSC[C@H](N)C(=O)N[C@@H](CO)C(=O)OC.O=C(O)C(F)(F)F` [Compound 37, (R)-3-((R)-2-amino-3-((S)-3-hydroxy-1-methoxy-1-oxopropan-2-ylamino)-3-oxopropylthio)-2-palmitamidopropyl palmitate], the “Activity as TLR2 receptor antagonist” value on TLR2 [1] was “inactive”. Moreover, the “TLR2 agonistic activity relative to reference lipopeptide PAM2CSK4” value on TLR2 [2] (compared with PAM2CSK4) was “weaker by about three orders of magnitude”. At TLR2 [2] (human TLR2 reporter gene assay), the “TLR2 agonistic activity (in words)” value is “partially active”.

Turning to lipopolysaccharide [LPS], the Secretion of chemokines entry in the data set on murine cells is recorded as “potently induced the secretion of a similar pattern of chemokines”. The Fever response entry in the data set with rabbits was “robust fever response”.

Take `CCCCCCCCCCCCCCCCOC[C@H](CSC[C@H](N)C(=O)N[C@@H](CO)C(=O)OC)OCCCCCCCCCCCCCCCC` [Compound 28, (S)-methyl 2-((R)-2-amino-3-((R)-2,3-bis(hexadecyloxy)propylthio)propanamido)-3-hydroxypropanoate]: the “Activity as TLR2 receptor antagonist” value on TLR2 [1] is “inactive”. The “TLR2 agonistic activity (in words)” value on TLR2 [2] (human TLR2 reporter gene assay) is “entirely inactive”.

As for `CCCCCCCCCCCCCCCC(=O)NC[C@H](CSC[C@H](N)C(=O)N[C@@H](CO)C(=O)OC)NC(=O)CCCCCCCCCCCCCCC` [Compound 45, (S)-methyl 2-((R)-2-amino-3-((R)-2,3-dipalmitamidopropylthio)-propanamido)-3-hydroxypropanoate], the “Activity as TLR2 receptor antagonist” value on TLR2 [1] was “inactive”. Besides, the “TLR2 agonistic activity (in words)” value on TLR2 [2] (human TLR2 reporter gene assay) was “completely inactive”.

With `CCCCCCCCCCCCCCCC(=O)OC[C@H](CSCCN)OC(=O)CCCCCCCCCCCCCCC` [Compound 6a, (R)-3-(2-aminoethylthio)propane-1,2-diyl dipalmitate], the “Activity as TLR2 receptor antagonist” value on TLR2 [1] was “inactive”. The IC50 (commonly the point on the concentration scale where inhibition reaches its midpoint) against TLR2 [2] is 1 µM. At TLR2 [2] (human TLR2 reporter gene assay), the “TLR2 agonistic activity (in words)” value was “weakly active”.

MALP-2: in data set [3], the “Efficacy (survival)” value is reported as “efficacious in prolonging survival” and the Tolerability entry is reported as “well-tolerated”.

In the case of `CCCCCCCCCCCCCCCC(=O)OC[C@@H](CSCCNC(=O)[C@H](N)CO)OC(=O)CCCCCCCCCCCCCCC` [Compound 8b, (S)-3-(2-((R)-2-amino-3-hydroxypropanamido)ethylthio)propane-1,2-diyl dipalmitate], at TLR2 [2] (human TLR2 reporter gene assay), the “TLR2 agonistic activity (in words)” value is listed as “only 8a was active”.

As for `CCCCCCCCCCCCCCCC(=O)OC[C@H](COCC(N)C(=O)N[C@@H](CO)C(=O)OC)OC(=O)CCCCCCCCCCCCCCC` (stereo partly drawn) [Compound 21a, (S)-3-(2-amino-3-((S)-3-hydroxy-1-methoxy-1-oxopropan-2-ylamino)-3-oxopropoxy)propane-1,2-diyl dipalmitate], the “Activity as TLR2 receptor antagonist” value at TLR2 [1] is “inactive”.

On to `CCCCCCCCCCCCCCCC(=O)OC[C@H](COCC(N)C(=O)N[C@H](CO)C(=O)OC)OC(=O)CCCCCCCCCCCCCCC` (stereo partly drawn) [Compound 21b, (S)-3-(2-amino-3-((R)-3-hydroxy-1-methoxy-1-oxopropan-2-ylamino)-3-oxopropoxy)propane-1,2-diyl dipalmitate], for which the “Activity as TLR2 receptor antagonist” value on TLR2 [1] was “inactive”. The “TLR2 agonistic activity (in words)” value at TLR2 [2] (at the highest concentration tested) is “inactive”.

`CCCCCCCCCCCCCCCC(=O)OC[C@H](CSC[C@H](N)C(=O)OC)OC(=O)CCCCCCCCCCCCCCC` [Compound 11, (R)-3-((R)-2-amino-3-methoxy-3-oxopropylthio)propane-1,2-diyl dipalmitate]: the “TLR2 agonistic activity (in words)” value at TLR2 [2] (human TLR2 reporter gene assay) is recorded as “weakly TLR2-agonistic”.
